In brackets after ≈: the same amount, converted by molar mass. Activity calls are given as the source filed them. No cut-off for these calls is given here.
What was measured:
[1] = target: 3',5'-cyclic-AMP phosphodiesterase 4B (Homo sapiens, UniProt Q07343); test: Inhibition of human recombinant PDE4B using [3H]cAMP by packard topcount scintillation counting analysis
Rattus norvegicus [2] = test: Antiinflammatory activity in Sprague-Dawley rat assessed as inhibition of LPS-induced bronchoalveolar lavage neutrophils at 0.03 mg/ml, inhalation administered as nebulized suspension; format: functional, organism-based
Method in brief: (§1)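 Rats were given the compound as an aqueous nebulized aerosol by nose-only inhalation 30 min before LPS challenge. Dose is expressed as mg/mL nebulizer concentration. Lung neutrophilia was the readout, and terminal lung concentration (nM) was measured. Groups held 8−10 animals per treatment.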

Rattus norvegicus [3] = test: Antiinflammatory activity in Sprague-Dawley rat assessed as inhibition of LPS-induced bronchoalveolar lavage neutrophils at 0.01 mg/ml, inhalation administered as nebulized suspension; format: functional; method in brief: as §1
[4] = Aqueous solubility of the compound at pH 7.4; format: physicochemical; details: aqueous medium
[5] = Fraction unbound in human plasma; format: ADME, cell-free
[6] = Lipophilicity, log D of the compound; format: physicochemical; details: octanol/water
Cytochrome P450 3A4 = Cytochrome P450 3A4 (Homo sapiens, UniProt P08684); test: Inhibition of CYP3A4 (unknown origin); format: ADME
[7] = Clearance in rat at 1 mg/kg, iv; format: ADME, organism-based; parameters: dose 1 mg/kg, route intravenous; details: in vivo
Method in brief: (§2)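 Rat pharmacokinetics were run at 1 mg/kg, given iv or by intratracheal instillation, with 2−3 animals per study.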

Cytochrome P450 2C9 = Cytochrome P450 2C9 (Homo sapiens, UniProt P11712); test: Inhibition of CYP2C9 (unknown origin); format: ADME
[8] = Volume of distribution at steady state in rat at 1 mg/kg, iv; format: ADME, organism-based; parameters: dose 1 mg/kg, route intravenous; details: in vivo, read-out: Vdss
PBMC = test: Antiinflammatory activity in human PBMC assessed as inhibition of LPS-induced TNFalpha production after 20 hrs by fluorescence linked immunosorbant assay; format: functional, cell-based
Cytochrome P450 2D6 = Cytochrome P450 2D6 (Homo sapiens, UniProt P10635); test: Inhibition of CYP2D6 (unknown origin); format: ADME
Cytochrome P450 2C19 = Cytochrome P450 2C19 (Homo sapiens, UniProt P33261); test: Inhibition of CYP2C19 (unknown origin); format: ADME
Cytochrome P450 1A2 = target: T1, Cytochrome P450 1A2 (Homo sapiens, UniProt P05177); test: Inhibition of CYP1A2 (unknown origin); format: ADME
T1 sequence (P05177 whole entry): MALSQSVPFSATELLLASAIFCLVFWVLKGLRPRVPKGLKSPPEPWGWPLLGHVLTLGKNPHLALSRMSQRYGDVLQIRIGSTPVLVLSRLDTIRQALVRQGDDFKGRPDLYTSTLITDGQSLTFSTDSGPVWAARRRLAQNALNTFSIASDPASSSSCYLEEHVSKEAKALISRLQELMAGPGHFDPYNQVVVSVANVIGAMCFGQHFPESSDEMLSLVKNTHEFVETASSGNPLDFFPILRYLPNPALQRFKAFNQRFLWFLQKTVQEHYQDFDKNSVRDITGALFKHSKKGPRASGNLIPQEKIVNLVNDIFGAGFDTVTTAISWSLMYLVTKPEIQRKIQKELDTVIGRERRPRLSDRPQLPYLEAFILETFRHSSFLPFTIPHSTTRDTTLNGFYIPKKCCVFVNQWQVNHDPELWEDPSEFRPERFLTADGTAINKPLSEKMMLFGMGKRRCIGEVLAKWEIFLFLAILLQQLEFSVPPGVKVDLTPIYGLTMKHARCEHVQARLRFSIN

[9] = Half life in rat at 1 mg/kg, iv; format: ADME, organism-based; parameters: dose 1 mg/kg, route intravenous; details: in vivo; method in brief: as §2
Rattus norvegicus [10] = test: Apparent volume of distribution in rat at 1 mg/kg, iv; format: ADME, organism-based; parameters: dose 1 mg/kg, route intravenous; details: in vivo; method in brief: as §2
Rattus norvegicus [11] = test: Antiinflammatory activity in nasally dosed Sprague-Dawley rat assessed as inhibition of LPS-induced bronchoalveolar lavage neutrophils measured as nebulizer concentration administered as […]; format: functional
Method in brief: (§3)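 ED80 was derived from the nose-only nebulized-solution dose response in rats dosed 30 min before LPS challenge, with neutrophilia as the readout. ED80 is given as nebulizer concentration, as the matching terminal total lung concentration, and as lung deposited dose estimated from measured filter sample and terminal lung levels.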

Rattus norvegicus [12] = test: Antiinflammatory activity in Sprague-Dawley rat assessed as inhibition of LPS-induced bronchoalveolar lavage neutrophils measured as LPS duration at 0.1 mg/ml, inhalation administered as nebulized suspension; format: functional, organism-based
Method in brief: (§4)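 Duration protocol: rats received a nose-only inhalation of nebulized aqueous compound solution 12 h before LPS challenge. Dose is expressed as mg/mL nebulizer concentration. Readout was LPS-induced pulmonary neutrophilia, with terminal lung concentration (nM) measured. Groups held 8−10 animals per treatment.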

Rattus norvegicus [13] = test: Antiinflammatory activity in nasally dosed Sprague-Dawley rat assessed as inhibition of LPS-induced bronchoalveolar lavage neutrophils measured as lung concentration administered as […]; format: functional; method in brief: as §3
Rattus norvegicus [14] = test: Antiinflammatory activity in nasally dosed Sprague-Dawley rat assessed as inhibition of LPS-induced bronchoalveolar lavage neutrophils measured as lung deposited dose administered as […]; format: functional; method in brief: as §3
[15] = Intrinsic clearance in human liver microsomes; format: ADME; details: read-out: CLH
Blood = test: tissue or blood; details: Rattus norvegicus, 20 h, read-out: pIC50 (converted)
[16] = Fraction unbound in rat plasma; format: ADME, cell-free
Rattus norvegicus [17] = test: Antiinflammatory activity in Sprague-Dawley rat assessed as inhibition of LPS-induced bronchoalveolar lavage neutrophils measured as LPS duration at 0.03 to 3 mg/ml, inhalation administered as nebulized suspension; format: functional, organism-based; method in brief: as §4
Rattus norvegicus [18] = test: Antiinflammatory activity in Sprague-Dawley rat assessed as inhibition of LPS-induced bronchoalveolar lavage neutrophils at 0.03 to 3 mg/ml, inhalation administered as nebulized suspension; format: functional, organism-based; method in brief: as §1
Rattus norvegicus [19] = test: Antiinflammatory activity in Sprague-Dawley rat assessed as inhibition of LPS-induced bronchoalveolar lavage neutrophils at lung exposure 1000 to 6000 particles/cm'3, inhalation administered as dry powder; format: functional, organism-based
Rattus norvegicus [20] = test: Antiinflammatory activity in Sprague-Dawley rat assessed as inhibition of LPS-induced bronchoalveolar lavage neutrophils at 145 to 5238 particles/cm'3, inhalation administered as dry powder; format: functional, organism-based
[21] = Intrinsic clearance in rat hepatocytes measured per 10^6 cells; format: ADME, cell-based, Hepatocyte; details: read-out: CLH

Sequence of 3',5'-cyclic-AMP phosphodiesterase 4B (Q07343 whole entry): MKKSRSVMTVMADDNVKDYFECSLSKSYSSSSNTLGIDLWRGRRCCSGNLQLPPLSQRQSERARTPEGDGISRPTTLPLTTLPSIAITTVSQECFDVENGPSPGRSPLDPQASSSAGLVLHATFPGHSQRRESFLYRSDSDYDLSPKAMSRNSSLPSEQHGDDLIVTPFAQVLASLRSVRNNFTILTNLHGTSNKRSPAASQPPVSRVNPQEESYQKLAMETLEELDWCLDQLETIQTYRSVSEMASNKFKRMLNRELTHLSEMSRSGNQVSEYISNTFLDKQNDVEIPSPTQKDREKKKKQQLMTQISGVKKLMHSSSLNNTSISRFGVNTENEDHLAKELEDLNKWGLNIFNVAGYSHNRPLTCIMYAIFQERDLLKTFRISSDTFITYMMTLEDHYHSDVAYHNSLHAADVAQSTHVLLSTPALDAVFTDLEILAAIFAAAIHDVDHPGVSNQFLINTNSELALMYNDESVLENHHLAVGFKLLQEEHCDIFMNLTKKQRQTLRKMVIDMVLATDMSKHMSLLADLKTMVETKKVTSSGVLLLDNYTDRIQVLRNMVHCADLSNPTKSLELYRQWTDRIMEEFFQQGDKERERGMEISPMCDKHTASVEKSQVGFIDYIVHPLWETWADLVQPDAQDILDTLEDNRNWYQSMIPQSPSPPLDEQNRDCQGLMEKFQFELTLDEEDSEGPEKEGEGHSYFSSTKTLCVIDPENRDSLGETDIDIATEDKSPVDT
Sequence of Cytochrome P450 2C9 (P11712 whole entry): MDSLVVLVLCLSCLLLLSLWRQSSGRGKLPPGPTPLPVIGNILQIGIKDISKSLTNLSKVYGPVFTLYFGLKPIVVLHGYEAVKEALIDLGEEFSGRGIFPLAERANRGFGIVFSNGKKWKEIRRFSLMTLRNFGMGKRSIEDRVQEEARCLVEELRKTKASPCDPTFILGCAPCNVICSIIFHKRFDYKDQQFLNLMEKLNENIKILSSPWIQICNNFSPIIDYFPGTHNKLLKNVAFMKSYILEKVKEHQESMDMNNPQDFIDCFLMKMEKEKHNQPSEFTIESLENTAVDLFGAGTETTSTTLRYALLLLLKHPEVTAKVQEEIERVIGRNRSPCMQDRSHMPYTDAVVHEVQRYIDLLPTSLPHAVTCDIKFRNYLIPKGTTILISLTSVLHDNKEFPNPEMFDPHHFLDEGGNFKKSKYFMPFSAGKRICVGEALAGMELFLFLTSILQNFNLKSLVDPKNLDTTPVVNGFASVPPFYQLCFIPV
Sequence of Cytochrome P450 2C19 (P33261 whole entry): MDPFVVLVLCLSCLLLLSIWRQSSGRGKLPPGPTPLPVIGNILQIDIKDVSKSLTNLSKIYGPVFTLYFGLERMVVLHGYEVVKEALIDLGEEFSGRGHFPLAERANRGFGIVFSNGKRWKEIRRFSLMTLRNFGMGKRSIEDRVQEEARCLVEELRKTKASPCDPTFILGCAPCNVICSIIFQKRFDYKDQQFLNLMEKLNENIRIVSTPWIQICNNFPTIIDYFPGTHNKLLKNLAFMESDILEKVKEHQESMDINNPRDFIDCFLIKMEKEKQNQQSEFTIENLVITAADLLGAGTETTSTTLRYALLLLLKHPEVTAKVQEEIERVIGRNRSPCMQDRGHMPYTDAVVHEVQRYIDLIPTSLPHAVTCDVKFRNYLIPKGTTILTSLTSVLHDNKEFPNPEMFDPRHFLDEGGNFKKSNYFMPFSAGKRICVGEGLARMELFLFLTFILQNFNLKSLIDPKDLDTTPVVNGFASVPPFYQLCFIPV
Sequence of Cytochrome P450 2D6 (P10635 whole entry): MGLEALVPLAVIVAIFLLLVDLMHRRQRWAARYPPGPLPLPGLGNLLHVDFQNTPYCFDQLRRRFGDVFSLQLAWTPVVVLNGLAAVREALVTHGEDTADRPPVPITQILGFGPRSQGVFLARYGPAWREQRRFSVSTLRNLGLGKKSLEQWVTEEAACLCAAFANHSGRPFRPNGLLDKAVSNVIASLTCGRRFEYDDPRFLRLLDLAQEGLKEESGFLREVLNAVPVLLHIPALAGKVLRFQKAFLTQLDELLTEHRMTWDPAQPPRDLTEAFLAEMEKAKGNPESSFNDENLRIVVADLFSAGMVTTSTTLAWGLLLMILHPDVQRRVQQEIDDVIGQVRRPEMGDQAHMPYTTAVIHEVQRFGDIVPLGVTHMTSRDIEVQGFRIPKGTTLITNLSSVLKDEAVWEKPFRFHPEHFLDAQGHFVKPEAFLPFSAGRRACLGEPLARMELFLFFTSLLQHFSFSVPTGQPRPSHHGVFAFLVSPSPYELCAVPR
Sequence of Cytochrome P450 3A4 (P08684 whole entry): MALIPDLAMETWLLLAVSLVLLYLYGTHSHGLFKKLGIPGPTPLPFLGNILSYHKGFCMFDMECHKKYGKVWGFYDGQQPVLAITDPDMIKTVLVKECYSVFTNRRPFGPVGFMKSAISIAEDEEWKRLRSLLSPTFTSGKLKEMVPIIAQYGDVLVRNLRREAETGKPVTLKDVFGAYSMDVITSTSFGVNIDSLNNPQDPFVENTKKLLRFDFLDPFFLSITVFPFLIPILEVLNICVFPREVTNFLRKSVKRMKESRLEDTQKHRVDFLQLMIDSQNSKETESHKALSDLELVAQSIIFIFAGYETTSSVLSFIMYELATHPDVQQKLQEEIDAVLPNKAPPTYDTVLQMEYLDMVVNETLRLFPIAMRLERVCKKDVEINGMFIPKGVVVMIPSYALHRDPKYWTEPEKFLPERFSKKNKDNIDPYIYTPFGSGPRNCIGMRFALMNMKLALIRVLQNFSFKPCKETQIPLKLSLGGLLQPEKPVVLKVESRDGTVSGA

| IC50 [1] [nM] | solubility [4] [µM] | fraction unbound [5] | logD [6] | clearance [7] [mL/min/kg] | Vd [8] [L/kg] | half-life [9] [h] | Compound | IC50 (PBMC) [nM] | other results |
| --- | --- | --- | --- | --- | --- | --- | --- | --- | --- |
| – | 890 (≈ 596 µg/mL) | 0.12 | 2.4 | – | – | – | Cc1cc(C(=O)N[C@H]2CC[C@@H](NC(=O)c3cc(F)cnc3Oc3cccc(-c4ccc(CN5C[C@@H](C)N[C@@H](C)C5)c(O)c4)c3)CC2)nn1C | – | – |
| 0.126 | – | – | – | – | – | – | C[C@@H]1CN(Cc2ccc(-c3cccc(Oc4ncc(F)cc4C(=O)N[C@H]4CC[C@@H](NC(=O)c5ncccc5O)CC4)c3)cc2)C[C@H](C)N1 | – | – |
| 0.0501 | – | – | – | – | – | – | Cc1cc(C)n2ncc(C(=O)N[C@H]3CC[C@@H](NC(=O)c4cc(F)cnc4Oc4cccc(-c5ccc(O)cc5CN5CCOCC5)c4)CC3)c2n1 | – | – |
| 2.51 | – | – | – | – | – | – | O=C(N[C@H]1CC[C@@H](NC(=O)c2cc(F)cnc2Oc2cccc(-c3ccc(O)cc3CN3CCOCC3)c2)CC1)c1cncc(O)c1 | – | – |
| 0.631 | < 1 | 0.0017 | 4.4 | 97 | 22 | 7.6 | Cc1ccc(O)c(C(=O)N[C@H]2CC[C@@H](NC(=O)c3cc(F)cnc3Oc3ccc(F)c(F)c3)CC2)c1 [UK-500001] | 3.98 | microsomal CLint [15]: 116 µL/min/mg; IC50 (Blood): 39.8 nM; fraction unbound [16]: 0.017; inhibition (Rattus norvegicus [17]): inactive; inhibition (Rattus norvegicus [18]): inactive; inhibition (Rattus norvegicus [19]): Active; inhibition (Rattus norvegicus [20]): Active; hepatocyte CLint [21]: 76 µL/min/1e6 cells |

The next lines start with the molecule.

| Compound | IC50 [1] [nM] | solubility [4] [µM] | fraction unbound [5] | logD [6] | clearance [7] [mL/min/kg] | Vd [8] [L/kg] | half-life [9] [h] | IC50 (PBMC) [nM] | other results |
| --- | --- | --- | --- | --- | --- | --- | --- | --- | --- |
| Cc1csc(C(=O)N[C@H]2CC[C@@H](NC(=O)c3cc(F)cnc3Oc3cccc(-c4ccc(CN5C[C@@H](C)N[C@@H](C)C5)cc4)c3)CC2)n1 | 0.0316 | – | – | – | – | – | – | – | – |
| Cc1csc(C(=O)N[C@H]2CC[C@@H](NC(=O)c3cc(F)cnc3Oc3cccc(-c4ccc(CN5C[C@@H](C)N[C@@H](C)C5)cc4CN4CCOCC4)c3)CC2)n1 | – | – | – | – | – | – | – | – | inhibition (Rattus norvegicus [2]): Active; inhibition (Rattus norvegicus [3]): Active |
| Cc1nc(C(=O)N[C@H]2CC[C@@H](NC(=O)c3cc(F)cnc3Oc3cccc(-c4ccc(CN5C[C@@H](C)N[C@@H](C)C5)cc4)c3)CC2)cs1 | – | – | – | – | – | – | – | – | pIC50 [1]: 10.2 |
| Cc1cccc2nc(C(=O)N[C@H]3CC[C@@H](NC(=O)c4cc(F)cnc4Oc4cccc(-c5ccc(CN6C[C@@H](C)N[C@@H](C)C6)cc5)c4)CC3)cn12 | – | 460 (≈ 317 µg/mL) | 0.012 | 2.7 | 61 | 14 | 5.3 | 0.126 | IC50 (Cytochrome P450 3A4): > 1000 nM; IC50 (Cytochrome P450 2C9): > 1000 nM; IC50 (Cytochrome P450 2D6): > 1000 nM; IC50 (Cytochrome P450 2C19): > 1000 nM; IC50 (Cytochrome P450 1A2): > 1000 nM; Vz/F (Rattus norvegicus [10]): 28 L/kg |
| Cc1cc(C(=O)N[C@H]2CC[C@@H](NC(=O)c3cc(F)cnc3Oc3cccc(-c4ccc(CCCN5C[C@@H](C)N[C@@H](C)C5)cc4)c3)CC2)nn1C | 0.02 | 130 (≈ 88.6 µg/mL) | 0.045 | 2.6 | 68 | 21 | 7 | 0.0631 | ED80 (Rattus norvegicus [11]): 50 µg/mL (≈ 73.3 µM); inhibition (Rattus norvegicus [12]): Active; inhibition (Rattus norvegicus [2]): Active; IC50 (Cytochrome P450 3A4): > 1000 nM; IC50 (Cytochrome P450 2C9): > 1000 nM; IC50 (Cytochrome P450 2D6): > 1000 nM; IC50 (Cytochrome P450 2C19): > 1000 nM; IC50 (Cytochrome P450 1A2): > 1000 nM; ED80 (Rattus norvegicus [13]): 60 nM; ED80 (Rattus norvegicus [14]): 0.6 µg/kg; Vz/F (Rattus norvegicus [10]): 41 L/kg |
| Cc1cc(C(=O)N[C@H]2CC[C@@H](NC(=O)c3cc(F)cnc3Oc3cccc(-c4ccc(CCN5CCC(N6CCCC6)CC5)cc4)c3)CC2)nn1C | 0.0398 | 120 (≈ 84.9 µg/mL) | 0.042 | 2.4 | 74 | 44 | 9 | 0.0316 | inhibition (Rattus norvegicus [12]): Active; IC50 (Cytochrome P450 3A4): > 1000 nM; IC50 (Cytochrome P450 2C9): > 1000 nM; IC50 (Cytochrome P450 2D6): > 1000 nM; IC50 (Cytochrome P450 2C19): > 1000 nM; IC50 (Cytochrome P450 1A2): > 1000 nM; Vz/F (Rattus norvegicus [10]): 59 L/kg |
